According to ChEMBL document CHEMBL1139934, “Synthesis and biological activity of imidazopyridine anticoccidial agents: part I” (Eur J Med Chem, 2007):

Experiments:
[1] = system: Eimeria acervulina; assay: Anticococcidal activity against Eimeria acervulina in Chick assessed as reduction in oocyte at 12.5 ppm relative to control; format: functional; design: scale not given: the % may be the effect or the level left
How it was run: (§1)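 Expanded Mini-Assay Coccidiosis (ExMAC) in chickens infected with E. tenella, E. acervulina, E. mitis and E. maxima. Compound given in the feed at the stated ppm. Efficacy for each species is scored 0 to 4 from the percent oocyst reduction relative to an untreated control. Where a compound was tested more than once, all values are reported.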

[2] = system: Eimeria mitis; assay: Anticococcidal activity against Eimeria mitis in Chick assessed as reduction in oocyte at 25 ppm relative to control; format: functional; design: scale not given: the % may be the effect or the level left; how it was run: as §1
[3] = system: Eimeria tenella; assay: Anticococcidal activity against Eimeria tenella in Chick assessed as reduction in oocyte at 25 ppm relative to control; format: functional; design: scale not given: the % may be the effect or the level left; how it was run: as §1
[4] = molecular target: cGMP-dependent protein kinase (Eimeria tenella, UniProt Q8MMZ8); assay: Inhibition of Eimeria tenella cGMP-dependent protein kinase by Ten_K assay
How it was run: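 Ten_K (Tenella Kinase) assay measuring inhibition of E. tenella PKG enzyme activity. Result expressed as the concentration giving 50% inhibition (IC50, nM). Where a compound was tested more than once, all values are reported.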

[5] = system: Eimeria acervulina; assay: Anticococcidal activity against Eimeria acervulina in Chick assessed as reduction in oocyte at 6.25 ppm relative to control; format: functional; design: scale not given: the % may be the effect or the level left; how it was run: as §1
[6] = system: Eimeria maxima; assay: Anticococcidal activity against Eimeria maxima in Chick assessed as reduction in oocyte at 12.5 ppm relative to control; format: functional; design: scale not given: the % may be the effect or the level left; how it was run: as §1
[7] = system: Eimeria mitis; assay: Anticococcidal activity against Eimeria mitis in Chick assessed as reduction in oocyte at 6.25 ppm relative to control; format: functional; design: scale not given: the % may be the effect or the level left; how it was run: as §1
[8] = system: Eimeria maxima; assay: Anticococcidal activity against Eimeria maxima in Chick assessed as reduction in oocyte at 25 ppm relative to control; format: functional; design: scale not given: the % may be the effect or the level left; how it was run: as §1
[9] = system: Eimeria tenella; assay: Anticococcidal activity against Eimeria tenella in Chick assessed as reduction in oocyte at 12.5 ppm relative to control; format: functional; design: scale not given: the % may be the effect or the level left; how it was run: as §1
[10] = system: Eimeria mitis; assay: Anticococcidal activity against Eimeria mitis in Chick assessed as reduction in oocyte at 12.5 ppm relative to control; format: functional; design: scale not given: the % may be the effect or the level left; how it was run: as §1
[11] = system: Eimeria tenella; assay: Anticococcidal activity against Eimeria tenella in Chick assessed as reduction in oocyte at 6.25 ppm relative to control; format: functional; design: scale not given: the % may be the effect or the level left; how it was run: as §1
[12] = system: Eimeria maxima; assay: Anticococcidal activity against Eimeria maxima in Chick assessed as reduction in oocyte at 6.25 ppm relative to control; format: functional; design: scale not given: the % may be the effect or the level left; how it was run: as §1
[13] = system: Eimeria acervulina; assay: Anticococcidal activity against Eimeria acervulina in Chick assessed as reduction in oocyte at 25 ppm relative to control; format: functional; design: scale not given: the % may be the effect or the level left; how it was run: as §1

cGMP-dependent protein kinase, sequence (Q8MMZ8 whole entry): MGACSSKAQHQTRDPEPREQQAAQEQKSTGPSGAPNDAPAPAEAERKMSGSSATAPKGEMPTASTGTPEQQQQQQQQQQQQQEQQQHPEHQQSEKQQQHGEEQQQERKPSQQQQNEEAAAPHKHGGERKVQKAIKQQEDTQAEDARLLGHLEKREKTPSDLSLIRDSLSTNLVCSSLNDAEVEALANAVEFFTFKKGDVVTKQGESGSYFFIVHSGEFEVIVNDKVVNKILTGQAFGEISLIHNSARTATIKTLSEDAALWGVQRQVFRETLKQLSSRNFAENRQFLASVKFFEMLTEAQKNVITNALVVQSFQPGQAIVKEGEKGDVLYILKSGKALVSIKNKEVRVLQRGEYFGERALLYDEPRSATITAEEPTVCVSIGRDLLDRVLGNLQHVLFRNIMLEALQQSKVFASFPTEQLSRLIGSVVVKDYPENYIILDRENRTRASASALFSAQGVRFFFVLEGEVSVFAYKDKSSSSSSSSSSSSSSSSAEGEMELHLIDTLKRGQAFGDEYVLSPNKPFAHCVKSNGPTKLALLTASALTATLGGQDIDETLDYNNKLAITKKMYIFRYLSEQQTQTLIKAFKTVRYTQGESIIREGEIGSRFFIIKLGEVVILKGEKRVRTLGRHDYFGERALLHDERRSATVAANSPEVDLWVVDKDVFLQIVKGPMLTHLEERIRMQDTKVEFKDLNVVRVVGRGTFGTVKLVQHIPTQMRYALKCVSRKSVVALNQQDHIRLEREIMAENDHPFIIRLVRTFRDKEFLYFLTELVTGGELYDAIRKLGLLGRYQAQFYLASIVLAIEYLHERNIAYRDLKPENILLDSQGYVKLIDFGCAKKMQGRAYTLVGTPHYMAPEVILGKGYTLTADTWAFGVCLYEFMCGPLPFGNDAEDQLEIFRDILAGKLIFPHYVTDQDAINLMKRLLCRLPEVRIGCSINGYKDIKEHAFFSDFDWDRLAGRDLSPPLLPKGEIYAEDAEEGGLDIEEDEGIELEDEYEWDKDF

SMILES	Activity [1] [%]	Activity [2] [%]	Activity [3] [%]	IC50 [4] [nM]	Activity [5] [%]	Activity [6] [%]	Activity [7] [%]	Activity [8] [%]	Activity [9] [%]	Activity [10] [%]	Activity [11] [%]	Activity [12] [%]	Activity [13] [%]
CN(C)Cc1ccn2c(-c3ccnc(NC(=O)C4CC4)n3)c(-c3ccc(F)cc3)nc2c1	80	80	80	0.42	80	80	<50	50	80	80	50	<50	80
CN(C)Cc1ccn2c(-c3ccnc(NC4CCC4)n3)c(-c3ccc(F)cc3)nc2c1	80	80	80	0.22	<50	80	<50	80	80	50	80	50	80
CN(C)Cc1ccn2c(-c3ccnc(NCC4CC4)n3)c(-c3ccc(F)cc3)nc2c1	80	80	80	0.064	80	80	<50	80	80	80	<50	80	80
CN(C)Cc1ccn2c(-c3ccnc(NC4CC4)n3)c(-c3ccc(F)cc3)nc2c1	80	80	80	0.08	80	80	<50	80	80	50	<50	80	80
CCNc1nccc(-c2c(-c3ccc(F)cc3)nc3cc(CN(C)C)ccn23)n1	80	80	80	0.23		80	<50	80	80	<50	<50	80	80
CN(C)Cc1ccn2c(-c3ccnc(NC4CCCCC4)n3)c(-c3ccc(F)cc3)nc2c1	<50	80	80	0.12	<50	80	<50	80	80	50	80	80	50
CN(C)Cc1ccn2c(-c3ccnc(NCc4c(F)cccc4F)n3)c(-c3ccc(F)cc3)nc2c1	<50	80	50	0.06	<50	80	<50	80	<50	<50	<50	50	<50
CN(C)Cc1ccn2c(-c3ccnc(NC=O)n3)c(-c3ccc(F)cc3)nc2c1	80			0.45	80	80	<50		80	50	80	80	
CN(C)Cc1ccn2c(-c3ccnc(NCc4cccc(F)c4)n3)c(-c3ccc(F)cc3)nc2c1	50	50	50	0.09	<50	80	<50	80	<50	<50	<50	<50	80
CN(C)Cc1ccn2c(-c3ccnc(NC(=O)C4CCC4)n3)c(-c3ccc(F)cc3)nc2c1	<50	80	80	0.27	<50	80	<50	80	80	80	80	<50	80
CCC(=O)Nc1nccc(-c2c(-c3ccc(F)cc3)nc3cc(CN(C)C)ccn23)n1	<50	80	80	0.3	<50	80	<50	80	80	<50	<50		80
CCCC(=O)Nc1nccc(-c2c(-c3ccc(F)cc3)nc3cc(CN(C)C)ccn23)n1	80			0.63	<50	80	<50		80	80	<50	80	
CN(C)Cc1ccn2c(-c3ccnc(NC(=O)C4CCCC4)n3)c(-c3ccc(F)cc3)nc2c1	<50	80	80	0.21	<50		<50		80	80	< 50		80
CN(C)Cc1ccn2c(-c3ccnc(NC4CCCC4)n3)c(-c3ccc(F)cc3)nc2c1	80			0.102	80	80	50		80	80	80	<50	
CCCCC(=O)Nc1nccc(-c2c(-c3ccc(F)cc3)nc3cc(CN(C)C)ccn23)n1	50	80	80	0.25	80	80	<50	80	50		< 50	80	80
CN(C)Cc1ccn2c(-c3ccnc(NCCCO)n3)c(-c3ccc(F)cc3)nc2c1	80			0.33	<50	80	<50		80	80	80	80	
